In ChEMBL document CHEMBL1135591, “Synthesis and characterization of a series of novel monoacylated ascorbic acid derivatives, 6-O-acyl-2-O-alpha-D-glucopyranosyl-L-ascorbic acids, as skin antioxidants” (J Med Chem, 2002):

How the values were obtained:
[1] = Free radical scavenging assessed as 50% reduction in DPPH absorbance (516 nm); type: functional
Method in brief: (§1)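 DPPH (0.5 mM in ethanol, 1 part) mixed with antioxidant in ethanol/H2O 1:1 (4 parts; 1.25 × 10⁻⁶ to 1.25 × 10⁻³ M solutions); DPPH in reaction 10⁻⁴ M. Room temperature, 20 min; decolorization read at 516 nm. EC50 = concentration giving 50% of blank absorbance, from dose-response curve; mean ± SD of triplicates.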

[2] = Compound was evaluated for its partition between n-octanol and water(pH 7); type: physicochemical; conditions: buffer
Method in brief: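 100 mM stock in DMSO diluted to 1 mM in 50 mM potassium phosphate buffer (pH 7.0); 5 mL aqueous solution mixed and partitioned with 5 mL n-octanol. Compound in the octanol phase quantified by HPLC (UV 240 nm). Mean ± SD, n = 6.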

[3] = Free radical scavenging assessed as color reduction of DPPH; type: functional; method in brief: as §1

Compound | EC50 [1] | Distribution percent [2] | Scavenging activity [3]
VITAMIN E [listing 1 of 2 here] | 1.9 10uM |  | 
O=C1O[C@H]([C@@H](O)CO)C(O)=C1O [ASCORBIC ACID] | 2.2 10uM | 0.7 | 94.3%
CCCC(=O)OC[C@H](O)[C@H]1OC(O)=C(O[C@@H]2OC(CO)[C@@H](O)C(O)[C@@H]2O)C1=O (stereo partly specified) | 5.9 10uM | 4 | 69.2%
CCCCCCCCCCCCCCCC(=O)OC[C@H](O)[C@H]1OC(O)=C(OC(=O)CCCCCCCCCCCCCCC)C1=O |  |  | 23.7%
CCCCCC(=O)OC[C@H](O)[C@H]1OC(O)=C(O[C@@H]2OC(CO)[C@@H](O)C(O)[C@@H]2O)C1=O (stereo partly specified) | 5.4 10uM | 8.7 | 73.8%
CCCCCCCC(=O)OC[C@H](O)[C@H]1OC(O)=C(O[C@@H]2OC(CO)[C@@H](O)C(O)[C@@H]2O)C1=O (stereo partly specified) | 5.7 10uM | 43.4 | 76.6%
O=C1C(OS(=O)(=O)O)=C(O)O[C@@H]1[C@@H](O)CO |  |  | 0%
O=C1C(OP(=O)(O)O)=C(O)O[C@@H]1[C@@H](O)CO |  |  | 1.5%
VITAMIN E [listing 2 of 2 here] |  |  | 90.9%
CCCCCCCCCCCCCC(=O)OC[C@H](O)[C@H]1OC(O)=C(O[C@@H]2OC(CO)[C@@H](O)C(O)[C@@H]2O)C1=O (stereo partly specified) | 4.4 10uM | 87 | 74.1%
CCCCCCCCCC(=O)OC[C@H](O)[C@H]1OC(O)=C(O[C@@H]2OC(CO)[C@@H](O)C(O)[C@@H]2O)C1=O (stereo partly specified) | 4.2 10uM | 76.6 | 73.6%
CCCCCCCCCCCCCCCCCC(=O)OC[C@H](O)[C@H]1OC(O)=C(O[C@@H]2OC(CO)[C@@H](O)C(O)[C@@H]2O)C1=O (stereo partly specified) | 4.4 10uM | 84.6 | 77.5%
CCCCCCCCCCCC(=O)OC[C@H](O)[C@H]1OC(O)=C(O[C@@H]2OC(CO)[C@@H](O)C(O)[C@@H]2O)C1=O (stereo partly specified) | 4.6 10uM | 83.8 | 76.2%
O=C1C(O[C@@H]2OC(CO)[C@@H](O)C(O)[C@@H]2O)=C(O)O[C@@H]1[C@@H](O)CO (stereo partly specified) | 6.1 10uM | 0 | 68.9%
CCCCCCCCCCCCCCCC(=O)OC[C@H](O)[C@H]1OC(=O)C(O)=C1O |  |  | 95.7%
CCCCCCCCCCCCCCCC(=O)OC[C@H](O)[C@H]1OC(O)=C(O[C@@H]2OC(CO)[C@@H](O)C(O)[C@@H]2O)C1=O (stereo partly specified) | 4.1 10uM | 87.3 | 76.4%
